KCNQ1 pot: potentiators or activators of human KCNQ1 potassium channel; P51787; CHO-K1 KCNQ1, thallium flux FluxOR fluorescence; stronger effect = higher value; B-score at 10 µM; hit rate 0.35% among 310,000;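 active means fluorescence ratio B-score, a plate-corrected score, at least three library SD, with initial intensity B-score within 5 SD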
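System: Stable KCNQ1 CHO-K1 line | Incubation: 90 min dye loading and 20 min compound exposure, both at room temperature | Measure: Ratio B score | Medium: Assay buffer for compound exposure, DMSO matched across wells | Compound dosing: Single-concentration screen | Probe or stimulus: K+/Tl+ depolarizing stimulus | Measured by: Kinetic FluxOR fluorescence, 10 s baseline plus 110 s post-stimulus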
KCNK3 block: human KCNK3 channel inhibition, primary screen. hit rate 0.84% among 340,000. O14649. B-score at 10 µM. CHO-KCNK3 thallium flux, FluxOR fluorescence; stronger effect = lower value;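 active means B-score under library mean minus 4 SD, starting fluorescence ratio at most library mean plus 5 SD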;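 further: more negative B-score means stronger inhibition of thallium flux through KCNK3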
KCNK9 inh: inhibitors of human KCNK9 two-pore domain potassium channel | HEK293 KCNK9, FluxOR thallium flux fluorescence; stronger effect = lower value | hit rate 1.2% among 310,000 | B-score at 10 µM | Q9NPC2;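 active means ratio B-score over 3 SD below the library mean, with starting fluorescence within 5 SD of its mean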;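 further: negative B-score means less thallium flux so channel inhibition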
hERG rescue: compounds protecting human hERG from proarrhythmic drug block | hit rate 0.51% among 310,000 | activation (rescue from dofetilide block), less the hit threshold, % at 10 µM | Q12809 | CHO-hERG, FluxOR thallium flux, dofetilide IC70 present | AID 1511;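 active means activation above the mean of controls blocked by dofetilide plus 5 SD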;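 further: thallium influx through hERG after potassium depolarization seen as dye fluorescence rise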
KCNQ1 block: blocks the human KCNQ1 potassium channel | P51787 | CHO-K1 KCNQ1, FluxOR thallium flux fluorescence; stronger effect = higher value | B-score at 10 µM | hit rate 1.3% among 310,000 | AID 2642;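 active means compounds whose thallium flux B-score, printed positive for inhibition, exceeds three library SD while starting fluorescence stays within three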;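 further: channel opened by potassium depolarization with thallium stimulus after 20 min compound exposure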
KCNK9 inh conf: human KCNK9 inhibitor confirmation; inhibition, % at 10 µM; hit rate 43% among 4,900; shares compounds with KCNK9 inh; HEK293 KCNK9 cells, FluxOR thallium flux fluorescence;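 active means thallium signal inhibited by more than 5 SD of the compound-free buffer control wells, on both duplicate plates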;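 further: 0% = assay buffer control wells without compound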
Kir21 sel: selectivity of KCNK9 modulators against mouse Kir2.1; shares compounds with KCNK9 inh; Kir2.1 cells, FluxOR thallium flux fluorescence; inhibition, % at 10 µM; hit rate 4% among 4,900; AID 492993;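 active means thallium signal drop more than 5 SD beyond the mean of the no-compound control wells, seen in both duplicate plates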;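 further: signal is fluorescence rise after thallium addition divided by baseline fluorescence; plate controls were assay buffer only for no effect and full block by chlorpromazine control for full effect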
HEK293 Tl ctr: non-induced cell nonspecific activity of KCNK9 modulators | shares compounds with KCNK9 inh | non-induced KCNK9-HEK293, FluxOR thallium flux | inhibition, % at 10 µM | hit rate 40% among 4,900 | AID 492997;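 active means thallium signal drop beyond 5 SD of the untreated control mean, on both duplicate plates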;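 further: plate controls were buffer only IC0 wells for no effect and SID17386958 at its maximal inhibitory level for full effect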
* marks the source's active call; other numbers are inactive results. This is a sample that favours compounds with a hit; in the whole collection about 3.1% have one here.

O=C1OC(OC2CCCCC2)(c2ccccc2)c2ccccc21 (configuration not stated) was read as KCNQ1 pot inactive, KCNK3 block inactive, KCNK9 inh -18*, hERG rescue -7, KCNQ1 block inactive, KCNK9 inh conf 76%*, Kir21 sel inactive and HEK293 Tl ctr 60%*.
For CN1CCN(C(=O)c2cc(COc3c(F)cccc3F)on2)CC1c1ccccc1 (configuration not stated) the results were KCNQ1 pot inactive, KCNK3 block inactive, KCNK9 inh inactive, hERG rescue -8, KCNQ1 block inactive, KCNK9 inh conf inactive, Kir21 sel inactive and HEK293 Tl ctr inactive.
Screening CCc1ccc(C(=O)c2cnc3ccc(OC)cc3c2N2CCN(CC)CC2)cc1 returned KCNQ1 pot inactive, KCNK3 block inactive, KCNK9 inh inactive, hERG rescue -13, KCNQ1 block inactive, KCNK9 inh conf inactive, Kir21 sel inactive and HEK293 Tl ctr inactive.
Screening O=C(Nc1nccs1)c1c(O)c2c([nH]c1=O)CCCC2 returned KCNQ1 pot inactive, KCNK3 block inactive, KCNK9 inh inactive, hERG rescue -4 and KCNQ1 block inactive.
CCCOC(=O)Cn1cnc2scc(-c3ccc(C)cc3)c2c1=O was read as KCNQ1 pot inactive, KCNK3 block inactive, KCNK9 inh inactive, hERG rescue -8, KCNQ1 block inactive, KCNK9 inh conf inactive, Kir21 sel inactive and HEK293 Tl ctr inactive.
`O=C(CCCCC(=O)Nc1ccccc1Cl)Nc1ccccc1Cl` gave KCNQ1 pot inactive, KCNK3 block inactive, KCNK9 inh inactive, hERG rescue -7 and KCNQ1 block inactive.
COC(=O)c1cc(NC(=O)C2(S(=O)(=O)c3ccc(C)cc3)CC2)cc(C(=O)OC)c1 was read as KCNQ1 pot inactive, KCNK3 block inactive, KCNK9 inh inactive, hERG rescue -5, KCNQ1 block inactive, KCNK9 inh conf inactive, Kir21 sel inactive and HEK293 Tl ctr inactive.
Fc1cccc(Cl)c1/C=N/n1c(-c2cccnc2)n[nH]c1=S was read as KCNQ1 pot inactive, KCNK3 block inactive, KCNK9 inh inactive, hERG rescue -3 and KCNQ1 block inactive.
Cc1ccc(C)n1-c1nn(S(=O)(=O)c2ccccc2)c2cccc(F)c12 was read as KCNQ1 pot inactive, KCNK3 block inactive, KCNK9 inh -15*, hERG rescue -3, KCNQ1 block inactive, KCNK9 inh conf 58%*, Kir21 sel inactive and HEK293 Tl ctr 42%*.
`CCOC(=O)c1ccc2c(c1)nc(SC(C)C(=O)NCC1CCCO1)n2CC` (configuration not stated) gave KCNK3 block inactive.
Screening CCn1c(SCC(=O)Nc2sccc2C(N)=O)nnc1C1CC1 returned KCNK3 block inactive.
`C/C(=N\NC(N)=S)c1ccccc1` gave KCNQ1 pot inactive, KCNK3 block inactive, KCNK9 inh inactive, hERG rescue -7 and KCNQ1 block inactive.
CCOC(=O)Cn1nc(NC(=O)COc2ccc(F)cc2)cc1C was read as KCNQ1 pot inactive, KCNK3 block inactive, KCNK9 inh inactive, hERG rescue -7 and KCNQ1 block inactive.
`O=C(CCSc1ccc(Cl)cc1)N1CCCCCC1` gave KCNQ1 pot inactive, KCNK3 block inactive, KCNK9 inh inactive, hERG rescue -7, KCNQ1 block inactive, KCNK9 inh conf inactive, Kir21 sel inactive and HEK293 Tl ctr inactive.
N#CC(c1ccccc1)C1CCN(Cc2ccccc2)CC1 (configuration not stated) was read as KCNQ1 pot inactive, KCNK3 block inactive, KCNK9 inh inactive, hERG rescue -8, KCNQ1 block inactive, KCNK9 inh conf inactive, Kir21 sel inactive and HEK293 Tl ctr inactive.
CCOc1ccc(C(=O)NCC(C)C)cc1 was read as KCNQ1 pot inactive, KCNK3 block inactive, KCNK9 inh inactive, hERG rescue -6 and KCNQ1 block inactive.
For CC(C(=O)NC1(C#N)CCCCC1)N(C)CC(=O)Nc1ccc(Cl)c(Cl)c1 (configuration not stated) the results were KCNK3 block inactive.
For COc1ccc(N2Cc3cccc(C(=O)NC(C)CCc4ccco4)c3C2=O)cc1 (configuration not stated) the results were KCNQ1 pot inactive, KCNK3 block -9.9*, KCNK9 inh -16*, hERG rescue -14, KCNQ1 block inactive, KCNK9 inh conf 57%*, Kir21 sel inactive and HEK293 Tl ctr 34%*.
For COC(=O)c1ccc(NC(=O)c2ccccc2-c2ccccc2C(=O)O)cc1 the results were KCNQ1 pot inactive, KCNK3 block inactive, KCNK9 inh inactive, hERG rescue -22 and KCNQ1 block inactive.
For Cc1cc(C(=O)N/N=C2\CC(=O)c3ccccc32)c(C)n1-c1ccccc1 the results were KCNQ1 pot inactive, KCNK3 block inactive, KCNK9 inh inactive, hERG rescue -14 and KCNQ1 block inactive.
For N#Cc1c(Sc2ncc(C(F)(F)F)cc2Cl)nsc1C/C=N\OCc1ccccc1Br the results were KCNQ1 pot inactive, KCNK3 block inactive, KCNK9 inh inactive, hERG rescue -15, KCNQ1 block inactive, KCNK9 inh conf inactive, Kir21 sel inactive and HEK293 Tl ctr inactive.
Screening CCOc1cc(/C=C2\SC(=N)N(c3nonc3N)C2=O)ccc1OCCN1CCOCC1 returned KCNQ1 pot inactive, KCNK3 block inactive, KCNK9 inh inactive, hERG rescue -7 and KCNQ1 block inactive.
For CCC(CC)C(=O)Oc1c(Sc2ccccc2[N+](=O)[O-])c(C)nn1C(C)(C)C the results were KCNQ1 pot inactive, KCNK3 block inactive, KCNK9 inh -12*, hERG rescue -12, KCNQ1 block inactive, KCNK9 inh conf 52%*, Kir21 sel inactive and HEK293 Tl ctr 33%*.
Cc1onc(-c2ccccc2)c1C(=O)OCC(=O)Nc1ccccc1 was read as KCNK3 block inactive.
COc1ccc(Nc2nc(NC(C)(C)C)nc(N3CCOCC3)n2)c(OC)c1 was read as KCNQ1 pot inactive, KCNK3 block inactive, KCNK9 inh inactive, hERG rescue -16 and KCNQ1 block inactive.
